# Assay results reported in ChEMBL document CHEMBL1240472, “Hypervalent iodine(III) mediated synthesis of novel unsymmetrical 2,5-disubstituted 1,3,4-oxadiazoles as antibacterial and antifungal agents” (2010).
# What was measured:
# Staphylococcus aureus [1] = assay: Antimicrobial activity against Staphylococcus aureus MTCC 96 […]; assay type: functional
# Pseudomonas aeruginosa [2] = assay: Antimicrobial activity against Pseudomonas aeruginosa MTCC 741 after 24 hrs by […]; assay type: functional
# Method in brief: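 Agar well diffusion assay (8 mm wells). Inhibition zone diameter read in mm, with the well diameter included in the value. Results are means of three replicates.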
# Staphylococcus aureus [3] = assay: Antimicrobial activity against Staphylococcus aureus MTCC 96 after by agar well diffusion method; note: test concentration or dose not given here
# Escherichia coli [4] = assay: Antimicrobial activity against Escherichia coli MTCC 1652 by […]; assay type: functional
# Bacillus subtilis [5] = assay: Antimicrobial activity against Bacillus subtilis MTCC 121 […]; assay type: functional
# Bacillus subtilis [6] = assay: Antimicrobial activity against Bacillus subtilis MTCC 121 by agar well diffusion method; note: test concentration or dose not given here
# Aspergillus flavus = assay: Antimicrobial activity against Aspergillus flavus assessed as inhibition of mycelial growth by poisoned food method; assay type: functional; note: test concentration or dose not given here
# Aspergillus niger = assay: Antimicrobial activity against Aspergillus niger assessed as inhibition of mycelial growth by poisoned food method; assay type: functional; note: test concentration or dose not given here
# Escherichia coli [7] = assay: Antimicrobial activity against Escherichia coli MTCC 1652 by microdilution assay; assay type: functional; settings: in the assay text read “macrodilution” for “microdilution”
# Method in brief: (§1)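 MIC determined in µg/ml by the macrodilution method, only for compounds active in the primary diffusion screen. Results are means of three replicates.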
# Pseudomonas aeruginosa [8] = assay: Antimicrobial activity against Pseudomonas aeruginosa MTCC 741 by microdilution assay; assay type: functional; settings: in the assay text read “macrodilution” for “microdilution”; method in brief: as §1
# Throughout, for IZ: test concentration or dose not given here.
Structure (SMILES),MIC (Staphylococcus aureus [1]) [µg/mL],inhibition zone (IZ) (Pseudomonas aeruginosa [2]) [mm],inhibition zone (IZ) (Staphylococcus aureus [3]) [mm],inhibition zone (IZ) (Escherichia coli [4]) [mm],MIC (Bacillus subtilis [5]) [µg/mL],inhibition zone (IZ) (Bacillus subtilis [6]) [mm],inhibition (INH) (Aspergillus flavus) [%],inhibition (INH) (Aspergillus niger) [%],MIC (Escherichia coli [7]) [µg/mL],MIC (Pseudomonas aeruginosa [8]) [µg/mL]
c1ccc(-c2nnc(-c3cn(-c4ccccc4)nc3-c3ccccc3)o2)cc1,64,13.6,20.3,14.3,128,18.6,61.1,44.4,> 128,> 128
Clc1ccc(-c2nn(-c3ccccc3)cc2-c2nnc(-c3ccccc3)o2)cc1,32,13.6,21.6,15.6,64,19.6,44.4,55.5,> 128,> 128
Fc1ccc(-c2nn(-c3ccccc3)cc2-c2nnc(-c3ccccc3)o2)cc1,128,14.3,18.6,14.3,32,20.6,50,66.6,> 128,> 128
Brc1ccc(-c2nn(-c3ccccc3)cc2-c2nnc(-c3ccccc3)o2)cc1,64,14.6,20,16.6,128,18.3,55.5,61.1,128,> 128
Cc1ccc(-c2nn(-c3ccccc3)cc2-c2nnc(-c3ccccc3)o2)cc1,128,13.6,18.3,15.6,16,21.6,61.1,66.6,> 128,> 128
COc1ccc(-c2nn(-c3ccccc3)cc2-c2nnc(-c3ccccc3)o2)cc1,16,14,22.6,16.3,32,20.3,66.6,44.4,128,> 128
O=[N+]([O-])c1ccc(-c2nn(-c3ccccc3)cc2-c2nnc(-c3ccccc3)o2)cc1,8,14.3,23.3,15.6,16,21.6,61.1,50,> 128,> 128
O=[N+]([O-])c1ccc(-n2cc(-c3nnc(-c4ccccc4)o3)c(-c3ccccc3)n2)cc1,64,15.3,20.6,18.6,8,24.3,66.6,66.6,128,> 128
COc1ccc(-c2nn(-c3ccc([N+](=O)[O-])cc3)cc2-c2nnc(-c3ccccc3)o2)cc1,8,18.6,24.3,20.6,8,23.6,50,55.5,64,64
O=[N+]([O-])c1ccc(-n2cc(-c3nnc(-c4ccccc4)o3)c(-c3ccc(F)cc3)n2)cc1,32,16.6,21.3,20,8,24.3,55.5,44.4,64,128
O=[N+]([O-])c1ccc(-c2nn(-c3ccc([N+](=O)[O-])cc3)cc2-c2nnc(-c3ccccc3)o2)cc1,16,14.6,22.6,18.3,8,23.6,44.4,55.5,128,> 128
O=C(O)c1cn(C2CC2)c2cc(N3CCNCC3)c(F)cc2c1=O [CIPROFLOXACIN],5,22,26,–,5,24,–,–,5,5
OC(Cn1cncn1)(Cn1cncn1)c1ccc(F)cc1F [FLUCONAZOLE],–,–,–,–,–,–,77.7,81.1,–,–
